Holding throughout (format): functional
The target of assay [1] is T1, Soluble guanylate cyclase (Homo sapiens) (UniProt Q02153+O75343+P33402+Q02108). Put plainly: Ratio of activation of sGC by compound over that of control, in absence of carbon monooxide (basal activity 33+/-3 nmol/min/mg).
Assay [2] concerns the target T1, Soluble guanylate cyclase (Homo sapiens). Put plainly: Ratio of activation of sGC by compound over that of control, in presence of carbon monooxide (basal activity 33+/-3 nmol/min/mg in absence of CO).
The target in assay [3] is Soluble guanylate cyclase (Homo sapiens, UniProt O75343+P33402+Q02108+Q02153). Kind of assay: Effect on YC-1 mediated activation of sGC in presence of carbon monoxide. Summed up: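 Purified sGC from a baculovirus/Sf9 expression system, measured with CO by end-point assay in 4% v/v DMSO across a range of YC-1 concentrations, with and without a fixed level of the test compound. Assays ran 2 min in triplicate, and errors are mean + range/2. EC50 came from a four-parameter logistic fit.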

pEC50: −log10 of the molar value.

Soluble guanylate cyclase, sequence (Q02153 whole entry): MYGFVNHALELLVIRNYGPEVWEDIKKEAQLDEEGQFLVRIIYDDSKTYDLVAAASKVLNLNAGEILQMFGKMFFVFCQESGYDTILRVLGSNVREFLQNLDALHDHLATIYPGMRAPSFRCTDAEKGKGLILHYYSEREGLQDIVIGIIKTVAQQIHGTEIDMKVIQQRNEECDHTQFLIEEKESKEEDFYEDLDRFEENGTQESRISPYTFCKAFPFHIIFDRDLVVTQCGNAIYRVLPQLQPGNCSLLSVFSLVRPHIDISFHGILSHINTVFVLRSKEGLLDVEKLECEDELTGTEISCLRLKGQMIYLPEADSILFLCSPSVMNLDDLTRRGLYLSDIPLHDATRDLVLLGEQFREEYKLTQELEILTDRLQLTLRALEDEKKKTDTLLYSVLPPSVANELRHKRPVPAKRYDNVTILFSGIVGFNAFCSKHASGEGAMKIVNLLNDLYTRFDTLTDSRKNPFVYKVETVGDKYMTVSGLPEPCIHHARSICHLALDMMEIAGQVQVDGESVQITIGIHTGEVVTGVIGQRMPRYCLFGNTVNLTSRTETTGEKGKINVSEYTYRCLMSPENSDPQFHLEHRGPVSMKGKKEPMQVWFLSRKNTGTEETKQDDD
Soluble guanylate cyclase, sequence (O75343 whole entry): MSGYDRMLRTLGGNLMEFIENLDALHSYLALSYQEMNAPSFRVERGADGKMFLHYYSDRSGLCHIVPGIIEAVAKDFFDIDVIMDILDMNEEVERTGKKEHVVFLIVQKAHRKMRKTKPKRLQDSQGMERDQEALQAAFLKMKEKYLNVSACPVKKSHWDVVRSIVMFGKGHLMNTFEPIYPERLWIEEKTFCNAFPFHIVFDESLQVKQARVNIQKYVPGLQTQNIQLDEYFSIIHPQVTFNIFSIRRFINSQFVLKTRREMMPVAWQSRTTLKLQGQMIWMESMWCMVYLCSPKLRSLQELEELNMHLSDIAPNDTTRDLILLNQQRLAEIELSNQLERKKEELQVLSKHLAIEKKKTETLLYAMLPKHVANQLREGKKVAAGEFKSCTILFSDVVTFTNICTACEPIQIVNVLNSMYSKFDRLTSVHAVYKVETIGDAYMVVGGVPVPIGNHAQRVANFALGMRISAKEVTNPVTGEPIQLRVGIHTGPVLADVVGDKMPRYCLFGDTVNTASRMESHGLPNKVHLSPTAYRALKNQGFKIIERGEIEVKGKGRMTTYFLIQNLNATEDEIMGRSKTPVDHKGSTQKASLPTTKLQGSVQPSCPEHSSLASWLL
Soluble guanylate cyclase, sequence (P33402 whole entry): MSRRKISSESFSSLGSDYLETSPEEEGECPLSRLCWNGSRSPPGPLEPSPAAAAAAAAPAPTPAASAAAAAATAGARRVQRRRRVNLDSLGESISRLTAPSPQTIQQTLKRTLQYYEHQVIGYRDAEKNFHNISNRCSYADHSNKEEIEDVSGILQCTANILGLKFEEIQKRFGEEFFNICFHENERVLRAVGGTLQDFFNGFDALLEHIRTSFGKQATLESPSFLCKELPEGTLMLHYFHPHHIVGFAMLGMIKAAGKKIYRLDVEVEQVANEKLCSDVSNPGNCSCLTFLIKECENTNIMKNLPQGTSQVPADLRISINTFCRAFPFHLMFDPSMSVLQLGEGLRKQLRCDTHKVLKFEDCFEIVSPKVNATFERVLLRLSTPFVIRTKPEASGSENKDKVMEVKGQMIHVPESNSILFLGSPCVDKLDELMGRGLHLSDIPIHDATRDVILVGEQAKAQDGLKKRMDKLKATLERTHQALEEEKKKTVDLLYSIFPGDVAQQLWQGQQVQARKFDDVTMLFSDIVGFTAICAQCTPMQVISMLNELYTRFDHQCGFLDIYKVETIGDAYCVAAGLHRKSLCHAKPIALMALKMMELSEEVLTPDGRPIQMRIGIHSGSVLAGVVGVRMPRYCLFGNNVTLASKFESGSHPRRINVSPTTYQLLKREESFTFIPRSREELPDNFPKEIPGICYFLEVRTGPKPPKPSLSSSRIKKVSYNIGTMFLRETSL
Soluble guanylate cyclase, sequence (Q02108 whole entry): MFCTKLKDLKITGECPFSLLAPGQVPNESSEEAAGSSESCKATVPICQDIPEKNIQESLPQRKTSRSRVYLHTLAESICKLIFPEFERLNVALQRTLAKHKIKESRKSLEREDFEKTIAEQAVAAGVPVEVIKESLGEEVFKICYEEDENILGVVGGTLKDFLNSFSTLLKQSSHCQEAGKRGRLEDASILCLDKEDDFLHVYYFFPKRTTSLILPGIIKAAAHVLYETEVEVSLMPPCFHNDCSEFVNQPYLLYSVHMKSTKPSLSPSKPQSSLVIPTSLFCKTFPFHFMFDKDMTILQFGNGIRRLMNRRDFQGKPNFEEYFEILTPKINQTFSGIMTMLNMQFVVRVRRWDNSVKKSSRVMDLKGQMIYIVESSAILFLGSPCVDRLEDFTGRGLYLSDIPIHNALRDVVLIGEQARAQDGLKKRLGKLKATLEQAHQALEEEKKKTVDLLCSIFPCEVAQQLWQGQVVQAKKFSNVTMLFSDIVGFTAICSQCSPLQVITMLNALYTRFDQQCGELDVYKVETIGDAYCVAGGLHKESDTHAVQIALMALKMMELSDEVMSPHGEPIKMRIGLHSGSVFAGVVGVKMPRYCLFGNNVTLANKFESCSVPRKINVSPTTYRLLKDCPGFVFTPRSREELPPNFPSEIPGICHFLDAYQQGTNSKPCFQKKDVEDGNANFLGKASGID

With `OCc1ccc(-c2nn(Cc3ccccc3)c3ccccc23)o1`, the values for the Activity in assay [1] and in assay [2] were 9.2 and 139, respectively.
The like results for `[N-]=[N+]=Nc1cccc(Cn2nc(-c3ccc(CO)o3)c3ccccc32)c1` were, in that order, 2 and 7.1.
As usually defined, the pEC50 is the EC50 on a negative log10 scale, so that one unit is a factor of ten. For the molecule `[N-]=[N+]=Nc1ccc2c(-c3ccc(CO)o3)nn(Cc3ccccc3)c2c1`, the Activity in assay [1] amounted to 3.4; in assay [2] it was 29. For the same molecule, the pEC50 in assay [3] is 4.66.
Regarding `[N-]=[N+]=Nc1ccc2c(c1)c(-c1ccc(CO)o1)nn2Cc1ccccc1`, the Activity in assay [1] came out at 1.7; in assay [2], 4.4.
The like results for `[N-]=[N+]=Nc1ccc(Cn2nc(-c3ccc(CO)o3)c3ccccc32)cc1` were, in that order, 4.7 and 20.3.
